Compound activity: PubChem BioAssay, several laboratories
In the library only some 1% were active in any assay of this set; here they are far more common.
hK5 inh = blocks human kallikrein 5 protease activity; inhibition, % at 5 µM; Q9Y337; 210,000 tested, 0.59% active; recombinant hK5, fluorogenic AMC substrate cleavage;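 active = inhibition of 40% or more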
HSV replic up = HSV replication enhancement; HSV replication augmentation in cells, fold increase; maximum fold increase; 220,000 tested, 0.005% active; in the data active = maximum fold increase above about 1.5; tested in PC3 cells
FXIa inh = factor XIa (human) inhibition; inhibition, % at 5 µM; AID 798; 220,000 tested, 0.14% active; purified FXIa, Boc-Glu-Ala-Arg-AMC fluorogenic substrate;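 active = inhibition of at least 40%; inactive = inhibition below 40%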;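 note: fluorescence of freed AMC excited at 355 nm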
Target sequence (P03951 19-387 limits assumed): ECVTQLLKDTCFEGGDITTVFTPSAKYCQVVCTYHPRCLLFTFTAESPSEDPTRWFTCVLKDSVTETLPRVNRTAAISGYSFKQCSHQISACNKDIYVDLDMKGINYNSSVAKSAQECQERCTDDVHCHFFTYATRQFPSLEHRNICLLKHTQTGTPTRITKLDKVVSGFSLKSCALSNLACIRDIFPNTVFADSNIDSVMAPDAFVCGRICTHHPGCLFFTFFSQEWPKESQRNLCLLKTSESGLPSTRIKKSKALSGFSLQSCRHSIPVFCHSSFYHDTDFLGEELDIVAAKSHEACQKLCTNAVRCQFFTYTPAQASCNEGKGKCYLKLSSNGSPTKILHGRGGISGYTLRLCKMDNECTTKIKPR
Target sequence (P03951 388-625 limits assumed): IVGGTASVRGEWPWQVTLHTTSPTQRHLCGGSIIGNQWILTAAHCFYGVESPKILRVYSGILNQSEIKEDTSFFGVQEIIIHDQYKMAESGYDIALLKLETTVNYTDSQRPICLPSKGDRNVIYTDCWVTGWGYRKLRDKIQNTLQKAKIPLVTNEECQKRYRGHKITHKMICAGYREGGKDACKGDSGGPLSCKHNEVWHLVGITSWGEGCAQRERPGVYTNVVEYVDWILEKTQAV
FXIIa inh = factor XIIa (human) inhibition; inhibition, % at 5 µM; purified FXIIa, Boc-QGR-AMC fluorogenic substrate, 2 h; P00748; AID 800; 220,000 tested, 0.3% active; in the data active = inhibition above about 40%
Furin inhibitor = human furin inhibition. P09958. purified furin, fluorogenic substrate cleavage. inhibition, % at 20 µM or 30 µM. 220,000 tested, 0.061% active. AID 463115; in the data active = inhibition above about 25%
thrombin 1536 = thrombin (human) inhibition; alpha-thrombin, Boc-VPR-AMC fluorogenic substrate cleavage; inhibition, % at 5 µM; 220,000 tested, 0.26% active; AID 1046;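 active = inhibition at or above 40%; inactive = inhibition below 40%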
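System: human alpha-thrombin protein; Compound dosing: one concentration per compound, 5 µM, with 0.2% DMSO; Timing: reaction at room temperature; Technique: AMC fluorescence, 355/460 nm; Controls: enzyme without compound as high, wells lacking enzyme as low.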
A number is an active result; i = inactive; ? = inconclusive; nt = no result given.

SMILES	hK5 inh	HSV replic up	FXIa inh	FXIIa inh	Furin inhibitor	thrombin 1536
CCC(=O)n1nc(-c2ccc(Cl)cc2)nc1NCc1ccccc1	i	i	i	i	i	70.5
COc1ccc(CCNC(=O)CSc2nnc(CNc3ccc(Cl)cc3)o2)cc1OC	i	i	i	i	i	i
CCOC(=O)C1CCCN(c2c(NCCc3ccccc3)c(=O)c2=O)C1 (centres undefined)	i	i	i	i	i	i
CCN(CC)CCCN(Cc1cc2cc3c(cc2[nH]c1=O)OCO3)C(=S)Nc1ccccc1OC	52	i	i	i	i	45
CCOC(=O)C1=C(CC)Nc2ccccc2N=C1NC(=O)Cn1cnc2ccccc2c1=O	i	i	i	i	i	i
COCCCNC(=S)NNC(=O)c1csc(C)n1	i	i	i	i	i	i
Nc1nnc(-c2cccc([N+](=O)[O-])c2)o1	51	i	i	i	i	i
Cc1cc(S(=O)(=O)N2CCN(C(=O)CCC(=O)N3CCOCC3)CC2)ccc1Br	i	i	i	i	i	i
CC(C)c1ccc(NC(=O)c2ccc(Br)o2)cc1	i	i	i	49.9	i	i
O=C(Nc1ccccc1N1CCOCC1)c1cccc(F)c1	i	nt	i	i	i	i
OCc1nc2ccccc2n1/N=C/c1cccs1	42.9	i	i	i	i	i
O=C(Oc1ccc(=O)n(-c2ccccc2)n1)c1ccc(Cl)cc1	i	i	51.3	i	i	i
CC1Cc2ccccc2N1C1=CC(=O)CCC1 (centres undefined)	i	i	i	i	i	i
Cc1nc(SCC(=O)c2ccccc2)[nH]c(=O)c1Oc1ccc(Cl)cc1	64.4	i	i	i	i	i
O=C1C=C(c2ccc(Cl)cc2)OC2(CCCC2)O1	i	i	i	i	28.8	i
C=CCN1C(=O)C(C)NC1=S (centres undefined)	i	i	i	i	i	i
CC(=O)NC(CC(=O)OCC(=O)c1c(N)n(C)c(=O)n(C)c1=O)c1ccccc1 (centres undefined)	i	i	i	40	i	i
COCCCn1c(=O)/c(=C\c2ccccc2OC(F)F)s/c1=C(/C#N)C(=O)NC(C)C	i	?	i	i	i	i
CCCOc1cccc(C(=O)N(Cc2ccco2)C2CCS(=O)(=O)C2)c1 (centres undefined)	i	i	i	i	i	57
O=C(Oc1ccc(=O)n(-c2ccccc2)n1)c1cccc(Cl)c1	i	i	68.0	i	i	i
Cc1ccc(C)c(S(=O)(=O)Nc2ccc(C(=O)NCCc3ccccn3)cc2)c1	i	i	i	i	i	i
O=C(NCc1ccccc1)c1ccc(Cl)nc1	i	i	45	i	i	i
O=C(O)c1cc([N+](=O)[O-])ccc1NCc1ccccc1Cl	nt	i	i	i	i	41
CCc1ccc(C(=O)/C=C/NCc2ccc(F)cc2)cc1	i	1.5	i	i	i	i
Cn1c(=O)c2c(=O)cc(NNC(=O)CC#N)[nH]c2n(C)c1=O	i	i	i	i	i	i
SMILES	hK5 inh	HSV replic up	FXIa inh	FXIIa inh	Furin inhibitor	thrombin 1536
O=C(N[C@H](C(=O)O)c1ccccc1)C1CCC(Cn2nnc3ccccc3c2=O)CC1 (some centres undefined)	i	i	i	43.4	i	i
COc1ccc(C2=[N+](C)CCn3cccc32)c(OC)c1	i	i	i	68.7	i	i
COc1ccc(N2CCN(C(=O)CSc3ncnc4c3cnn4-c3ccccc3C)CC2)cc1	i	i	i	i	i	i
COc1cc(NC(=O)CN(C)S(=O)(=O)c2ccc3c(c2)CCC(=O)N3)cc(OC)c1	49	i	i	i	i	i
C[C@@H](C(=O)N[C@H](C(=O)O)c1ccccc1)n1nnc2ccccc2c1=O	i	i	i	i	i	i
O=C(c1ccco1)N1c2ccccc2Sc2ccccc21	i	i	i	i	i	i
COc1ccc(C2CC2/C(C)=N/OC(=O)C2CC2)cc1 (centres undefined)	i	i	i	i	i	i
Cc1ccc2c(c1)CC1(CN2C)C(=O)OC(C)(C)OC1=O	i	i	i	i	i	72.7
O=C(c1cccs1)n1nc(-c2ccccc2)nc1NCc1ccco1	i	i	i	i	i	i
CCCCOCCCNC(=O)C1CCCCC1	40.6	i	i	i	i	i
O=C(O)/C=C/C(=O)Nc1ccc(NC(=O)c2ccccc2)c(Cl)c1	i	i	i	i	i	i
Cc1cc(C)cc(C(=O)NCC(=O)OCC(=O)c2cc(C)n(CC(F)(F)F)c2C)c1	i	i	i	i	i	i
CC(NC(=O)COc1ccccc1)C(c1cccs1)N1CCCC1 (centres undefined)	i	i	i	i	i	i
O=C(NCc1ccccc1Cl)c1cccc(C(F)(F)F)c1	41	i	i	i	i	i
O=C(COc1ccc([N+](=O)[O-])cc1)NC(C(=O)O)C(O)c1cccc([N+](=O)[O-])c1 (centres undefined)	i	i	i	i	i	i
Cc1ccc(CSc2nccc(-c3c(C)nc4ccccn34)n2)cc1	i	i	i	i	i	i
O=C(c1ccccc1)c1coc2ccc(O)c(CN3CCOCC3)c12	i	i	i	i	i	i
CCc1ccc(N(C(C)=O)c2nc(CCl)cs2)cc1	88.0	i	i	i	i	i
Cc1ccc2nc(C)/c(=N\O)c(C)nc2c1	51	i	i	i	i	i
CCOC(=O)c1sc2ncn(/N=C/c3ccc(O)cc3)c(=O)c2c1C	i	i	49	i	i	i
Cc1ccc(-c2cc(C(=O)Nc3ccc(S(=O)(=O)Nc4cc(C)on4)cc3)c3ccccc3n2)c(C)c1	i	i	i	72.2	i	i
CCCCCC(=O)Nc1ccc2ccccc2c1	124.2	i	i	i	i	i
O=C(Nc1sc2c(c1C(=O)N1CCOCC1)CCCCC2)c1cccnc1	i	i	i	i	i	i
O=C(Nc1ccc(N2CCOCC2)cc1)C1CCN(S(=O)(=O)c2ccccc2F)CC1	i	i	i	i	i	70
Cc1nc2ccccc2c(=O)n1NC(=O)c1ccccc1Cl	i	i	i	i	i	i
SMILES	hK5 inh	HSV replic up	FXIa inh	FXIIa inh	Furin inhibitor	thrombin 1536
Cc1ccc(NC(=O)COc2ccccc2C(=O)NCCN(C)C)cc1	i	nt	i	i	i	i
COc1ccc(NC(=O)C2CCCCN2S(=O)(=O)c2ccc(F)cc2)c(OC)c1 (centres undefined)	40.8	i	i	i	i	i
O=C(COC(=O)C1CC(=O)N(Cc2ccco2)C1)c1ccc(OC(=O)c2ccco2)cc1 (centres undefined)	i	i	i	40.5	i	i
COCCNC(=O)c1ccc(NS(=O)(=O)c2cc(C)ccc2C)cc1	41.7	i	i	i	i	i
NS(=O)(=O)c1ccc(CNC(=O)Cc2ccccc2F)cc1	i	i	i	i	i	i
CCOc1ccccc1OCCCC(=O)N(C)CC(=O)Nc1cc(C)ccc1C	i	i	i	i	i	i
O=C(NCc1ccc2c(c1)OCO2)C12CN(Cc3ccccc3)CC1C(c1cccc([N+](=O)[O-])c1)=NO2 (centres undefined)	i	i	i	i	i	i
